# Measured values taken from PubChem BioAssay AID720543 (The Scripps Research Institute Molecular Screening Center, 2013).
# Out of some 370,000 compounds screened, about 2,000 (0.54%) were called active. The full list was thinned out, with actives kept by preference. Values without a mark were called inactive.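 Rule for the calls: active = inhibition exceeding the mean over every tested compound plus 3 SD (cut at about 30% in these data); inactive = the rest.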
# Biological target: (Lyso)-N-acylphosphatidylethanolamine lipase (Mus musculus) (UniProt Q8VD66)
# Assay: ABHD4 inhibitors, primary screen, biochemical, fluorescence polarization, mouse (AID 720543);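 note: 0% = plate median of compound wells and 100% = S159A mutant with DMSO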
# Settings: purified mABHD4, FP-Rh probe fluorescence polarization; at 8.92 µM; stronger effect = higher value
# Summary of the method: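 Test system: mABHD4 protein; Read-out basis: % inhibition; Incubation: 45 min + 60 min at 25 °C; Repeats: single replicate; Technique: fluorescence polarization with parallel and perpendicular emission, 525/598 nm; Compound: 8.92 µM, single dose; Benchmarks: full inhibition S159A mutant plus DMSO, zero as sample-well median.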
# Chain of (Lyso)-N-acylphosphatidylethanolamine lipase (Mus musculus) (Q8VD66 whole entry, looked up): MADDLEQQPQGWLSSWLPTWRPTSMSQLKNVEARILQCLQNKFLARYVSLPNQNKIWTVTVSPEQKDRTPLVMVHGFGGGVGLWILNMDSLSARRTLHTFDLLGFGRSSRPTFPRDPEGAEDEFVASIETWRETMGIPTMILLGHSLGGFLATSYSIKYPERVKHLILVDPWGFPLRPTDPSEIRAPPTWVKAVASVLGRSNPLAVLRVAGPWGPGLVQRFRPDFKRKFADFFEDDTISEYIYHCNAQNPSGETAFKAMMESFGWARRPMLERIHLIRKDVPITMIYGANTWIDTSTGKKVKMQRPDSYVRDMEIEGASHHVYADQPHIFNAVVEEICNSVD
row,SMILES,inhibition
1,COc1ccc(OC)c(NC(=O)c2ccc3c(c2)C(=O)N(c2ccc(OC(C)=O)cc2)C3=O)c1,3.91%
2,C[C@H](C(=O)N(C)c1ccccc1)[C@@H](O)c1ccc(Cl)cc1,0.42%
3,CCn1c(/C=C/Nc2ccccc2)[n+](CC)c2ccc(C(=O)OCC(F)(F)F)cc21,-4.64%
4,COC(=O)c1ccccc1-n1cc(COC(=O)NCCc2ccccc2)nn1,4.86%
5,CCC[C@H]1C(=O)CC[C@@]23CCCN2C(=O)CCC[C@@H]13,-0.16%
6,CC(CNc1ccc([N+](=O)[O-])c2cccnc12)Nc1c([N+](=O)[O-])cc(C(F)(F)F)cc1[N+](=O)[O-] (stereo not drawn),3.66%
7,COC(=O)c1oc2ccc(Br)cc2c1NC(C)=O,40.3% (active)
8,O=C(COC(=O)c1ncc(Cl)c(Cl)c1Cl)NC1CCS(=O)(=O)C1 (stereo not drawn),2.44%
9,O=C(CSc1nc2ccccc2s1)N=Nc1c(O)[nH]c2ccccc12,-11.2%
10,CN1C(=O)C2CC(O)C(SC3CC4C(=O)N(C)C(=O)C4CC3O)CC2C1=O (stereo not drawn),4.09%
11,O=C(N1CCOCC1)N1CC[C@H]2[C@H](CCCN2Cc2ccc(F)cc2)C1,4.72%
12,Cc1ccc(F)cc1NC(=O)c1cccc(N(C)C)c1,-2.26%
13,CC1=C(C/C=C(\C)CCCC(C)CCCC(C)CCCC(C)C)C(=O)c2ccccc2C1=O (stereo not drawn),-0.54%
14,CC1CCCCN1C(=O)Cn1c(=O)oc2cc(S(=O)(=O)N3CCCCC3)ccc21 (stereo not drawn),8.03%
15,CCC(C)[C@@H](C(=O)OC)N(CCc1cn(Cc2ccccc2)nn1)S(=O)(=O)c1ccccc1Br (stereo partly drawn),-6.72%
16,COc1ccc([C@H]2OC(=O)C[C@H]2C(=O)N2CCN(c3ccccc3F)CC2)cc1OC,0.9%
17,O=C(OCc1ccccc1F)c1ccc2c(c1)OCCO2,1.07%
18,Cc1cccc(-n2cnc(C(=O)NNC(=S)Nc3ccccc3)c2)n1,43.3% (active)
19,Cc1cc(Cl)c(S(=O)(=O)Nc2ccc3c(c2)OCCO3)cc1OCC(N)=O,-2.74%
20,O=C1c2ccccc2C(=O)C1C(=O)C1CC1,10.5%
21,CCOC(=O)[C@@]12CCC3=C1N(CCC3)C(=O)[C@H](CC(=O)N1CCN(C(=O)c3ccco3)CC1)C2,2.38%
22,CCOC(=O)[C@H]1[C@H]2COc3ccc(Cl)cc3[C@@H]2N2C(=O)c3cc(C)ccc3NC(=O)[C@@]12C,2.18%
23,O=C(CN1CCCCCC1)N1c2ccccc2Sc2ccc(C(F)(F)F)cc21,-5.91%
